According to ChEMBL document CHEMBL1132453, “Heteroarotinoids inhibit head and neck cancer cell lines in vitro and in vivo through both RAR and RXR retinoic acid receptors” (J Med Chem, 1999):

Key:
[1] = tested on: SCC-38 (Homo sapiens); experiment: Inhibition of SCC-38 cell proliferation; parameters: concentration or dose not given beside the values
[2] = tested on: SCC-2 (Homo sapiens); experiment: Inhibition of SCC-2 cell proliferation; parameters: concentration or dose not given beside the values
[3] = molecular target: T1, Retinoic acid receptor RXR-beta (Mus musculus, UniProt P28704); experiment: Transcriptional activation of CV-1 cells expressing murine Retinoid X receptor RXR beta; format: cell-based
T1 sequence (P28704 whole entry): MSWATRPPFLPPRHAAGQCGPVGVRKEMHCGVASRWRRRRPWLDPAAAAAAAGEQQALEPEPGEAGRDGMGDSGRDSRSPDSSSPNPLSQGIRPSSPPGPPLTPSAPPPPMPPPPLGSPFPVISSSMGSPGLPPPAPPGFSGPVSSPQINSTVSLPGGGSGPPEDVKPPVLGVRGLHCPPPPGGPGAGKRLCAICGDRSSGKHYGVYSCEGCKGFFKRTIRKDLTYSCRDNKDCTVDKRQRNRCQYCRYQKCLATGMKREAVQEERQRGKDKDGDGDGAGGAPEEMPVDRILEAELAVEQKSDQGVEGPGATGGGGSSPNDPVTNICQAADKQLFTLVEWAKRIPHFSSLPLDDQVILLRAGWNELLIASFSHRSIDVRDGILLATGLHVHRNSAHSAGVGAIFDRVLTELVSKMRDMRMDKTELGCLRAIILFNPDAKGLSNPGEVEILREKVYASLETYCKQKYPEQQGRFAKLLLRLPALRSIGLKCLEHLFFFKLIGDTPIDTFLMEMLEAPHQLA
Method in brief: (§1)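 CV-1 cells were plated at 7.5 × 10^4/well and transfected 24 h later (FuGENE6). Each well got a receptor vector (human RARα/β/γ in pECE or mouse RXRα/β/γ in pSG5), a βRARE-tk-CAT reporter and a β-actin-βGal control. After 16-18 h, ligand was added in 10-fold steps from 10^-10 to 10^-5 M (0.01% DMSO) for 24 h. CAT was measured by ELISA and normalised to βGal. Triplicates, repeated at least twice.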

[4] = molecular target: T2, Retinoic acid receptor RXR-alpha (Mus musculus, UniProt P28700); experiment: Transcriptional activation of CV-1 cells expressing murine Retinoid X receptor RXR alpha; format: cell-based
T2 sequence (P28700 whole entry): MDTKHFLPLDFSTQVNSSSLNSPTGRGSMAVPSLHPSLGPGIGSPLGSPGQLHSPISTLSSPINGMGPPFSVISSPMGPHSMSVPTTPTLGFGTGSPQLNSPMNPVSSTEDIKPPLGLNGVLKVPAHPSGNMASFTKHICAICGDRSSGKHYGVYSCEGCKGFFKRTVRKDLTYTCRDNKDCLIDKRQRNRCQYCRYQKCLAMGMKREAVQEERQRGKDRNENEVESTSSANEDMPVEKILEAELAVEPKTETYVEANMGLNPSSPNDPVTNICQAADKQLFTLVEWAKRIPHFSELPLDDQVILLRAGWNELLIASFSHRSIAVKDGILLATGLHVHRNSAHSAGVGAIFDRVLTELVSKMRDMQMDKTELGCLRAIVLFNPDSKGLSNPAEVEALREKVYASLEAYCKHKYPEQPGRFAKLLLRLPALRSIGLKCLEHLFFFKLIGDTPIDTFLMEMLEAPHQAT
Method in brief: as §1

[5] = molecular target: T3, Retinoic acid receptor RXR-gamma (Mus musculus, UniProt P28705); experiment: Transcriptional activation of CV-1 cells expressing murine Retinoid X receptor RXR gamma; format: cell-based
T3 sequence (P28705 whole entry): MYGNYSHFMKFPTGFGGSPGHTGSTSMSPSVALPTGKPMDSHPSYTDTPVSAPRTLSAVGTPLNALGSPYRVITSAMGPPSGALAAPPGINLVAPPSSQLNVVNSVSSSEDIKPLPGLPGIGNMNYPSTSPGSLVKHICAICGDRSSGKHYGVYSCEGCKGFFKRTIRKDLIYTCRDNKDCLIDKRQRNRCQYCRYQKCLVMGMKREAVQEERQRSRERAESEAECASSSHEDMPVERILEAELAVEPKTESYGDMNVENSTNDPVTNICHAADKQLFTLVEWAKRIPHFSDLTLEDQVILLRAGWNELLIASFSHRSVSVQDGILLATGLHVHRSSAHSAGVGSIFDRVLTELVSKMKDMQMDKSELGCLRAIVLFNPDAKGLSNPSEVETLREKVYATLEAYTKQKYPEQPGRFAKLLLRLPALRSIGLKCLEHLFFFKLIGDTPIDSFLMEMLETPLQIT
Method in brief: as §1

[6] = molecular target: T4, Retinoic acid receptor alpha (Homo sapiens, UniProt P10276); experiment: Transcriptional activation in CV-1 cells expressing human Retinoic acid receptor RAR alpha; format: cell-based
T4 sequence (P10276 whole entry): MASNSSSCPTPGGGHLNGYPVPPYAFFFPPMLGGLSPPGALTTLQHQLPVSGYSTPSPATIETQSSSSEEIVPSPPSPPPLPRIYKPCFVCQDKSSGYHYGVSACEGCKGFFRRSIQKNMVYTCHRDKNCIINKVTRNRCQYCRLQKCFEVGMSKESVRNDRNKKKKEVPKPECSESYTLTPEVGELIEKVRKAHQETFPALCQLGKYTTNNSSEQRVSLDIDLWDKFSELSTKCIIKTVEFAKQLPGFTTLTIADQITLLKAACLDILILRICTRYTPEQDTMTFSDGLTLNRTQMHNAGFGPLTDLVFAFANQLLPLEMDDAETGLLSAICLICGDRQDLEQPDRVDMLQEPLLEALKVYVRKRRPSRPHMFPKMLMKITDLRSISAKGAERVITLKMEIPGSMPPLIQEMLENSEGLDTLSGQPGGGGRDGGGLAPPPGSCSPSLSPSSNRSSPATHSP
Method in brief: as §1

[7] = molecular target: T5, Retinoic acid receptor gamma (Homo sapiens, UniProt P13631); experiment: Transcriptional activation in CV-1 cells expressing human Retinoic acid receptor RAR gamma; format: cell-based
T5 sequence (P13631 whole entry): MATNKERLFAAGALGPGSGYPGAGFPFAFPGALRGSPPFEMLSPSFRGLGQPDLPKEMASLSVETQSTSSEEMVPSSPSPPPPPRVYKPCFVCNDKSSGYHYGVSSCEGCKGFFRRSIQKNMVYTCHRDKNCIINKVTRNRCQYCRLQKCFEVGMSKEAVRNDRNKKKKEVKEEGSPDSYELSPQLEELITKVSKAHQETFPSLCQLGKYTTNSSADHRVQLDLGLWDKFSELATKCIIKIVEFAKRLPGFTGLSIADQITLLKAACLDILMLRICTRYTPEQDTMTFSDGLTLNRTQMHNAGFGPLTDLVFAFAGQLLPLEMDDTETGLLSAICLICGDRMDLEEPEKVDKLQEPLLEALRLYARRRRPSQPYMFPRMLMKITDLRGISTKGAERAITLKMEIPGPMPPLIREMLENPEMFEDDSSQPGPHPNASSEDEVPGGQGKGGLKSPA
Method in brief: as §1

[8] = molecular target: T6, Retinoic acid receptor beta (Homo sapiens, UniProt P10826); experiment: Transcriptional activation in CV-1 cells expressing human Retinoic acid receptor RAR beta; format: cell-based
T6 sequence (P10826 whole entry): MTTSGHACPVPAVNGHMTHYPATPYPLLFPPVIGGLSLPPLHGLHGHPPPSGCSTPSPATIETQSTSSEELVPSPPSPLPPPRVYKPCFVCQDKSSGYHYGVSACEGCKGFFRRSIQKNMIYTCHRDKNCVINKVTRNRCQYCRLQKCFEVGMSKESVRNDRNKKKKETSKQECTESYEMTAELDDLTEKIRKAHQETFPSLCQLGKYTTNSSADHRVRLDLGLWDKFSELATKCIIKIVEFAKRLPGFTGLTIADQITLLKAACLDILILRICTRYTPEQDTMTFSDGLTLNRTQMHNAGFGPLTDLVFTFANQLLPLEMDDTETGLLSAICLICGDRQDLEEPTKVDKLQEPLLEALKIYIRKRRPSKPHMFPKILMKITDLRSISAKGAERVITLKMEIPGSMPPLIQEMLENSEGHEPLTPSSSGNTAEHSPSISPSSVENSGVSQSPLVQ
Method in brief: as §1

[9] = tested on: SCC-38 (Homo sapiens); experiment: Inhibition of SCC-38 cell proliferation
[10] = tested on: SCC-2 (Homo sapiens); experiment: Inhibition of SCC-2 cell proliferation

SMILES	Inhibition [1]	Inhibition [2]	further results
COC(=O)c1ccc(C(=O)Oc2c(C)cc3c(c2C)C(C)(C)CC(C)(C)O3)cc1	9%	-1%	–
CC1=C(/C=C/C(C)=C\C=C\C(C)=C\C(=O)O)C(C)(C)CCC1 [ALITRETINOIN]	10%	13%	–
CCOC(=O)c1ccc(OC(=O)c2ccc3c(c2)C(C)(C)CCO3)cc1	13%	-6%	–
CC1(C)CCOc2ccc(C(=O)Oc3ccc(/C=N/N=C(/N)S)cc3)cc21	18%	19%	EC50 [3]: 84 nM; EC50 [4]: 294 nM; EC50 [5]: 1900 nM; EC50 [6]: > 10000 nM; EC50 [7]: > 10000 nM; EC50 [8]: > 10000 nM
COC(=O)c1ccc(C(=O)Nc2ccc3c(c2)C(C)(C)CC(C)(C)S3)cc1	–	–	Inhibition [9]: 37%; EC50 [3]: 1000 nM; EC50 [4]: 84 nM; Inhibition [10]: 64%; EC50 [5]: 302 nM; EC50 [6]: 225 nM; EC50 [7]: 152 nM; EC50 [8]: 1000 nM
CCOC(=O)c1ccc(OC(=O)c2cc3c(cc2OC)C(C)(C)CCC3(C)C)cc1	12%	15%	–
CCOC(=O)c1ccc(OC(=O)c2ccc3c(c2)C(C)(C)CCN3C)cc1	13%	12%	–
CC(/C=C/C=C(\C)c1ccc2c(c1)C(C)(C)CCS2)=C\C(=O)O	1%	2%	–
CCOC(=O)c1ccc(OC(=O)c2cc3c(cc2OC)C(C)(C)COC3(C)C)cc1	6%	52%	–
C/C(=C\c1ccc(C(=O)O)cc1)c1ccc2c(c1)C(C)(C)CO2	1%	1%	–
CCOC(=O)c1ccc(OC(=O)c2ccc3c(c2)C(C)(C)CCN3C(C)C)cc1	15%	5%	–
CCOC(=O)/C=C(C)/C=C/C=C(\C)c1ccc2c(c1)OCCO2	-2%	-33%	–
CCCCCCCCC1CCc2cc(/C(C)=C/c3ccc(C(=O)OCC)cc3)ccc2S1 (centres undefined)	17%	10%	–
COC(=O)c1ccc(N(OC)C(=O)c2ccc3c(c2)C(C)(C)CCO3)cc1	17%	3%	–
COC(=O)c1ccc(C(=O)Oc2c(C)cc3c(c2C)C(C)(C)C=C(C)O3)cc1	-8%	15%	–
CCOC(=O)c1ccc(OC(=O)c2cc3c(cc2C)N(C)CCC3(C)C)cc1	7%	9%	–
